ChEMBL document CHEMBL4689842, “EUbOPEN Chemogenomics Library wave 1” (2021)

System: Fibroblast
Test: Multiplex assay against human fibroblast
Assay type: toxicity, cell-based
Method in brief: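 Values for tubulin, mitochondrial-mass and membrane-permeability phenotypes are per cents of cells with healthy nuclei. These cells were identified by CellPathfinder machine-learning gating of live cells that had been stained at seeding with Hoechst33342, BioTracker Green Microtubule Cytoskeleton Dye, MitoTracker Red and Annexin V Alexa Fluor 680 and imaged on a CQ1 microscope at 37°C and 5% CO2 after compound addition. The gating first set Hoechst high-intensity objects apart from normal cells, then split normal cells into healthy, pyknosed or fragmented nuclei, and pyknosed cells into mitotic or apoptotic.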

[1] = 12 h, 1 µM, compound concentration 1 uM, replicate 1
[2] = 12 h, 1 µM, compound concentration 1 uM, replicate 2
[3] = 12 h, 10 µM, compound concentration 10 uM, replicate 1
[4] = 12 h, 10 µM, compound concentration 10 uM, replicate 2
[5] = 24 h, 1 µM, compound concentration 1 uM, replicate 1
[6] = 24 h, 1 µM, compound concentration 1 uM, replicate 2
[7] = 24 h, 10 µM, compound concentration 10 uM, replicate 1
[8] = 24 h, 10 µM, compound concentration 10 uM, replicate 2
[9] = 48 h, 1 µM, compound concentration 1 uM, replicate 1
[10] = 48 h, 1 µM, compound concentration 1 uM, replicate 2
[11] = 48 h, 10 µM, compound concentration 10 uM, replicate 1
[12] = 48 h, 10 µM, compound concentration 10 uM, replicate 2

For CCc1cccc(CC)c1NC(=O)c1nn(C)c2c1CCc1cnc(Nc3ccc(C(=O)NC4CCN(C)CC4)cc3OC(F)(F)F)nc1-2, the “Population Apoptotic (%)” value [1] was 62%, the “Population Fragmented Nuclei (%)” value [1] was 22% and the “Population Healthy Nuclei (%)” value [1] was 38%. For the same molecule, the “Population Hoechst High Intensity Objects (%)” value [1] was 7%, the “Population Membrane Permeable-Phenotype (%)” value [1] was 24% and the “Population Mitochondria Different-Phenotype (%)” value [1] was 7%. The “Population Mitotic Cells (%)” value [1] was 37%, the “Population Normal (%)” value [1] was 92% and the “Population Pyknosed Nuclei (%)” value [1] was 39%. For the same molecule, the “Population Tubulin-Different-Phenotype (%)” value [1] was 47%, the “Total Cell Count” value [1] was 160 and the “Population Apoptotic (%)” value [2] was 40%. The “Population Fragmented Nuclei (%)” value [2] was 1%, the “Population Healthy Nuclei (%)” value [2] was 83% and the “Population Hoechst High Intensity Objects (%)” value [2] was 13%. The “Population Membrane Permeable-Phenotype (%)” value [2] was 5%, the “Population Mitochondria Different-Phenotype (%)” value [2] was 14% and the “Population Mitotic Cells (%)” value [2] was 60%. The “Population Normal (%)” value [2] was 86%, the “Population Pyknosed Nuclei (%)” value [2] was 15% and the “Population Tubulin-Different-Phenotype (%)” value [2] was 18%. For the same molecule, the “Total Cell Count” value [2] was 51, the “Population Apoptotic (%)” value [3] was 61% and the “Population Fragmented Nuclei (%)” value [3] was 24%. For the same molecule, the “Population Healthy Nuclei (%)” value [3] was 51%, the “Population Hoechst High Intensity Objects (%)” value [3] was 21% and the “Population Membrane Permeable-Phenotype (%)” value [3] was 8%. The “Population Mitochondria Different-Phenotype (%)” value [3] was 26%, the “Population Mitotic Cells (%)” value [3] was 38% and the “Population Normal (%)” value [3] was 78%. For the same molecule, the “Population Pyknosed Nuclei (%)” value [3] was 23%, the “Population Tubulin-Different-Phenotype (%)” value [3] was 60% and the “Total Cell Count” value [3] was 139. The “Population Apoptotic (%)” value [4] was 46%, the “Population Fragmented Nuclei (%)” value [4] was 12% and the “Population Healthy Nuclei (%)” value [4] was 70%. The “Population Hoechst High Intensity Objects (%)” value [4] was 5%, the “Population Membrane Permeable-Phenotype (%)” value [4] was 15% and the “Population Mitochondria Different-Phenotype (%)” value [4] was 98%. The “Population Mitotic Cells (%)” value [4] was 53%, the “Population Normal (%)” value [4] was 94% and the “Population Pyknosed Nuclei (%)” value [4] was 17%. The “Population Tubulin-Different-Phenotype (%)” value [4] was 86%, the “Total Cell Count” value [4] was 75 and the “Population Apoptotic (%)” value [5] was 48%. The “Population Fragmented Nuclei (%)” value [5] was 23%, the “Population Healthy Nuclei (%)” value [5] was 40% and the “Population Hoechst High Intensity Objects (%)” value [5] was 11%. For the same molecule, the “Population Membrane Permeable-Phenotype (%)” value [5] was 23%, the “Population Mitochondria Different-Phenotype (%)” value [5] was 5% and the “Population Mitotic Cells (%)” value [5] was 52%. The “Population Normal (%)” value [5] was 88%, the “Population Pyknosed Nuclei (%)” value [5] was 35% and the “Population Tubulin-Different-Phenotype (%)” value [5] was 53%. The “Total Cell Count” value [5] was 157, the “Population Apoptotic (%)” value [6] was 37% and the “Population Fragmented Nuclei (%)” value [6] was 7%. For the same molecule, the “Population Healthy Nuclei (%)” value [6] was 81%, the “Population Hoechst High Intensity Objects (%)” value [6] was 10% and the “Population Membrane Permeable-Phenotype (%)” value [6] was 5%. The “Population Mitochondria Different-Phenotype (%)” value [6] was 12%, the “Population Mitotic Cells (%)” value [6] was 62% and the “Population Normal (%)” value [6] was 89%. For the same molecule, the “Population Pyknosed Nuclei (%)” value [6] was 11%, the “Population Tubulin-Different-Phenotype (%)” value [6] was 19% and the “Total Cell Count” value [6] was 53. The “Population Apoptotic (%)” value [7] was 62%, the “Population Fragmented Nuclei (%)” value [7] was 25% and the “Population Healthy Nuclei (%)” value [7] was 49%. The “Population Hoechst High Intensity Objects (%)” value [7] was 30%, the “Population Membrane Permeable-Phenotype (%)” value [7] was 16% and the “Population Mitochondria Different-Phenotype (%)” value [7] was 40%. For the same molecule, the “Population Mitotic Cells (%)” value [7] was 37%, the “Population Normal (%)” value [7] was 69% and the “Population Pyknosed Nuclei (%)” value [7] was 25%. For the same molecule, the “Population Tubulin-Different-Phenotype (%)” value [7] was 50%, the “Total Cell Count” value [7] was 161 and the “Population Apoptotic (%)” value [8] was 50%. For the same molecule, the “Population Fragmented Nuclei (%)” value [8] was 15%, the “Population Healthy Nuclei (%)” value [8] was 63% and the “Population Hoechst High Intensity Objects (%)” value [8] was 2%. The “Population Membrane Permeable-Phenotype (%)” value [8] was 26%, the “Population Mitochondria Different-Phenotype (%)” value [8] was 91% and the “Population Mitotic Cells (%)” value [8] was 50%. The “Population Normal (%)” value [8] was 97%, the “Population Pyknosed Nuclei (%)” value [8] was 20% and the “Population Tubulin-Different-Phenotype (%)” value [8] was 73%. The “Total Cell Count” value [8] was 77, the “Population Apoptotic (%)” value [9] was 67% and the “Population Fragmented Nuclei (%)” value [9] was 31%. For the same molecule, the “Population Healthy Nuclei (%)” value [9] was 45%, the “Population Hoechst High Intensity Objects (%)” value [9] was 15% and the “Population Membrane Permeable-Phenotype (%)” value [9] was 16%. For the same molecule, the “Population Mitochondria Different-Phenotype (%)” value [9] was 7%, the “Population Mitotic Cells (%)” value [9] was 32% and the “Population Normal (%)” value [9] was 84%. For the same molecule, the “Population Pyknosed Nuclei (%)” value [9] was 23%, the “Population Tubulin-Different-Phenotype (%)” value [9] was 40% and the “Total Cell Count” value [9] was 141. For the same molecule, the “Population Apoptotic (%)” value [10] was 20%, the “Population Fragmented Nuclei (%)” value [10] was 38% and the “Population Healthy Nuclei (%)” value [10] was 55%. The “Population Hoechst High Intensity Objects (%)” value [10] was 11%, the “Population Membrane Permeable-Phenotype (%)” value [10] was 10% and the “Population Mitochondria Different-Phenotype (%)” value [10] was 4%. For the same molecule, the “Population Mitotic Cells (%)” value [10] was 80%, the “Population Normal (%)” value [10] was 88% and the “Population Pyknosed Nuclei (%)” value [10] was 5%. For the same molecule, the “Population Tubulin-Different-Phenotype (%)” value [10] was 42%, the “Total Cell Count” value [10] was 102 and the “Population Apoptotic (%)” value [11] was 70%. For the same molecule, the “Population Fragmented Nuclei (%)” value [11] was 31%, the “Population Healthy Nuclei (%)” value [11] was 50% and the “Population Hoechst High Intensity Objects (%)” value [11] was 38%. The “Population Membrane Permeable-Phenotype (%)” value [11] was 16%, the “Population Mitochondria Different-Phenotype (%)” value [11] was 15% and the “Population Mitotic Cells (%)” value [11] was 30%. For the same molecule, the “Population Normal (%)” value [11] was 61%, the “Population Pyknosed Nuclei (%)” value [11] was 18% and the “Population Tubulin-Different-Phenotype (%)” value [11] was 47%. For the same molecule, the “Total Cell Count” value [11] was 172, the “Population Apoptotic (%)” value [12] was 25% and the “Population Fragmented Nuclei (%)” value [12] was 29%. The “Population Healthy Nuclei (%)” value [12] was 67%, the “Population Hoechst High Intensity Objects (%)” value [12] was 15% and the “Population Membrane Permeable-Phenotype (%)” value [12] was 30%. For the same molecule, the “Population Mitochondria Different-Phenotype (%)” value [12] was 10%, the “Population Mitotic Cells (%)” value [12] was 75% and the “Population Normal (%)” value [12] was 84%. For the same molecule, the “Population Pyknosed Nuclei (%)” value [12] was 2%, the “Population Tubulin-Different-Phenotype (%)” value [12] was 43% and the “Total Cell Count” value [12] was 158.
